The list is not random: actives were taken first. Their share in the collection is about 12%.
Diaphorase act: activates diaphorase or chemically reduces, flagging diaphorase assay artifacts | Diaphorase/resazurin coupled assay, resorufin fluorescence, 16 min; stronger effect = higher value; 1 = vehicle wells, 0 = NADH-free wells | hit rate 0.005% among 190,000 | activation factor at 20 µM;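 active = diaphorase activity raised at least twofold by the compound at 20 µM; inactive = activation factor below 2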
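Test system: Clostridium kluyveri diaphorase, purified enzyme; input: enzyme 0.07 U/mL final; buffer or medium: 50 mM HEPES pH 7.4 with 4.542 mM MgCl2, 0.005% Tween 20; also added: 0.114 mM NADH and 0.1 mM resazurin, final amounts; schedule: 16 min enzyme reaction, ambient temperature; technique: fluorescence of resorufin, 544 nm excitation, 590 nm emission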
Lmaj promast: inhibitors of Leishmania major promastigote growth; Leishmania major promastigotes, resazurin fluorescence viability; inhibition, % at 10 µM; hit rate 9% among 200,000; AID 1063; in the data active = inhibition above about 50%;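 note: promastigotes grown with compound for 44 hours at 28 °C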
WT yeast gro inh: growth inhibition of WT yeast, mitochondrial fusion screen. mitochondrial fusion phenotypic screen, WT strain. inhibition, % at 10 µM. AID 1362. hit rate 2.1% among 190,000; in the data active = inhibition above about 58%; tested in S. cerevisiae
Diaphorase inh: counter-screen for diaphorase-based assays: diaphorase inhibitors and chemical oxidizers; diaphorase resazurin-to-resorufin fluorescence, NADH, 16 min; bacterial (C. kluyveri) enzyme, not human; hit rate 0.69% among 190,000; inhibition, % at 20 µM;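 active = primary screen inhibition at 20 µM above a set limit, cut at about 50% in these data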;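 note: plate controls were DMSO with full reaction for no effect and wells lacking NADH for full effect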
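Benchmarks: positive control wells lacking NADH, neutral wells with DMSO only. System: bacterial diaphorase enzyme (C. kluyveri). Input: 0.14 U/mL diaphorase, enzyme working solution. Detection: resorufin fluorescence, excitation 544 nm, emission 590 nm. Times: 16-min room-temperature incubation before reading.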
Cl transport mod: modulates chloride dependent transport by human KCC2; Q9H2X9; AID 1456; hit rate 2.2% among 190,000; B-score of Tl+ flux slope (higher = more flux/activation; lower = inhibition) at 10 µM; KCC2 cells, thallium flux FluoZin-2 fluorescence;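 active = thallium flux slope and its plate-corrected score both differing from the plate sample mean at a set confidence after two filtering rounds, in either direction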;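 note: slope of fluorescence scaled to starting intensity during 10 to 20 s after thallium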
Target sequence (Q9H2X9 whole entry, looked up): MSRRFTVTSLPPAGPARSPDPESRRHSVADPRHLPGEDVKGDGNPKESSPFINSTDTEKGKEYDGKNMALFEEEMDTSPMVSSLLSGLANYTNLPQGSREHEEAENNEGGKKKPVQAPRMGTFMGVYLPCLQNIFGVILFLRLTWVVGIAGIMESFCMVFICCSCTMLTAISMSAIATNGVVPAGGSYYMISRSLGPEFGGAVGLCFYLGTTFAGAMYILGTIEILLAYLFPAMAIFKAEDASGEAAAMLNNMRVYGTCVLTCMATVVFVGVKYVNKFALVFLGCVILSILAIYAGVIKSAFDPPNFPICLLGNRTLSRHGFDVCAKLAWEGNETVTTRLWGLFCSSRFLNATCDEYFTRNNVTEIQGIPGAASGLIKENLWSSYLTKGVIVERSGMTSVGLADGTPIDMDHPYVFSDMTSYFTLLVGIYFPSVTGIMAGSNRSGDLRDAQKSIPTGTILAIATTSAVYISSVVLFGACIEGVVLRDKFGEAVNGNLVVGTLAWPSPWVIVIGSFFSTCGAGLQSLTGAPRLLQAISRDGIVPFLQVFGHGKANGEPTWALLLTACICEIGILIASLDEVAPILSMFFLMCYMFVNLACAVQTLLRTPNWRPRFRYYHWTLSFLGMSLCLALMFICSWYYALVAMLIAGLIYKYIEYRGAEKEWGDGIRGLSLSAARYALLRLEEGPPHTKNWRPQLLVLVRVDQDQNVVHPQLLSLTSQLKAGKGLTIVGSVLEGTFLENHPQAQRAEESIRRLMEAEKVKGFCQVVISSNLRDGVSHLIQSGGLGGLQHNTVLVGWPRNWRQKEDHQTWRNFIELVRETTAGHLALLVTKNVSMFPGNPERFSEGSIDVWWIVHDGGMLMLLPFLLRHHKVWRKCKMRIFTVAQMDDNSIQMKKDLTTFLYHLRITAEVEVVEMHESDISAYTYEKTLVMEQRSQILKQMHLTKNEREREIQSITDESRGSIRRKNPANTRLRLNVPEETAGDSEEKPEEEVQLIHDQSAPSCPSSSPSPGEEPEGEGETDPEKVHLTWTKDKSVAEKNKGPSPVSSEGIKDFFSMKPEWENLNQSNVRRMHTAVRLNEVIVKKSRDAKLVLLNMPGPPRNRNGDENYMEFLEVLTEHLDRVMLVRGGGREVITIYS
ROMK mod: human ROMK K+ channel modulation, primary screen. Tet-inducible ROMK, thallium flux fluorescence; actives lie on both sides. AID 1918. B-score at 10 µM. hit rate 2% among 130,000;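 active = signal ratio slope over the read window, or its plate-corrected B-score, at least 3 SD from the plate mean, either direction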;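 note: B-score of the F/F0 ratio slope over 7 to 12 s after thallium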
The depositor's hits bear a star; / = not tested or not shown.

SMILES	Diaphorase act	Lmaj promast	WT yeast gro inh	Diaphorase inh	Cl transport mod	ROMK mod
CC(NS(=O)(=O)c1cccc(S(=O)(=O)c2ccccc2)c1)C(=O)O (stereo not given)	1	-4	-2	-1	0.8	/
CC12CCC(c3c(C(=O)O)nn(-c4ccccc4)c31)C2(C)C (stereo not given)	0.8	-5	7	21	-0.61	/
Cc1ccccc1C(=O)Nc1cccc(NC(=O)Cn2cnc3c(=O)n(C)c(=O)n(C)c32)c1	0.9	-5	8	10	0.081	/
O=C(CCN1C(=O)C2C3C=CC(C3)C2C1=O)NCCN1CCCc2ccccc21 (stereo not given)	0.9	-1	22	6	-0.037	/
O=C(Nc1ccccc1N1CCOCC1)c1cccs1	0.9	2	-11	11	/	/
CNS(=O)(=O)c1cnccc1N1CCN(c2cccc(Cl)c2)CC1	0.9	100*	1	6	-0.66	-0.68
Cc1cc(NC(=O)c2cc(C(C)C)on2)nn1Cc1ccc(Cl)cc1	1	71*	34	3	-0.94	/
O=C(Nc1ccccc1N1CCOCC1)c1cccc(F)c1	0.9	4	76*	9	0.36	/
COc1cc(/C=c2\s/c(=C(/C#N)C(=O)N3CCCC3)n(-c3ccccc3)c2=O)ccc1O	0.8	-3	5	20	-2.1	-1.7
Cc1noc(/C=C/N(C)C)c1S(=O)(=O)N1CCCC(C(=O)NCCC2=CCCCC2)C1 (stereo not given)	/	-6	16	/	-0.56	/
Clc1ccc(-c2c[nH]c3ccccc23)nn1	0.4	11	3	63*	0.49	-0.21
Cc1c(C(N)=O)c(-c2ccccc2)nn1-c1ccccc1	1	-2	15	4	1.2	/
O=C(Nc1nc2c(s1)CCCC2)c1ccc(S(=O)(=O)N2CCCc3ccccc32)cc1	0.8	98*	0	25	/	0.93
Cc1ccc(S(=O)(=O)N(C)CC(O)Cn2c3ccccc3c3ccccc32)cc1 (stereo not given)	0.7	8	52	31	0.8	/
O=C(c1cc(C(=O)NCCc2ccccc2)c(=O)n(CCc2ccccc2)c1)c1cc(Cl)ccc1O	0.8	98*	6	18	-0.19	/
Cc1occc1C(=O)Nc1nnc(C(F)(F)F)s1	0.9	-9	14	11	0.36	/
CC(=O)N1CCc2cc(S(=O)(=O)NC(CC(C)C)C(=O)N3CCc4ccccc4C3)ccc21 (stereo not given)	0.9	73*	-14	10	/	/
S=C(NCc1cccnc1)Nc1ccc(Cl)c(Cl)c1	0.9	98*	4	8	-1.5	/
Cc1cc(NC(=O)c2ccc([N+](=O)[O-])cc2)n(C)n1	/	/	/	/	-0.95	/
CCN(CC)S(=O)(=O)c1cccc(C(=O)NC(Cc2c[nH]c3ccccc23)c2nnc3n2CCC3)c1 (stereo not given)	0.9	63*	1	7	0.3	/
Cc1[nH]n(-c2ccccc2)c(=O)c1C=Nc1ccc2[nH]c(=O)[nH]c2c1	0.7	30	15	29	-0.58	/
COc1ccccc1N(C)S(=O)(=O)c1ccc(C(=O)OCC(=O)N(C(C)C)C(C)C)cc1	0.9	100*	3	10	-0.11	0.11
O=C(CCNS(=O)(=O)c1cccc2nsnc12)NCc1ccccc1Cl	0.9	3	-7	5	0.069	0.1
COc1cc(OC)c(OC)cc1CNC1CCCCCC1	1.1	16	1	-9	/	/
CCc1ccc(C(=O)COC(=O)CNC(=O)c2ccc(N3C(=O)c4ccccc4C3=O)cc2)cc1	1	-5	14	-5	0.73	/
SMILES	Diaphorase act	Lmaj promast	WT yeast gro inh	Diaphorase inh	Cl transport mod	ROMK mod
Cc1nccn1CC(=O)N/N=C/c1ccccc1O	/	/	/	/	-0.051	/
Cc1c(C(=O)NN2CCOCC2)oc2ccccc12	1.1	-1	10	-6	2.8	/
O=C(Nc1ccc(F)cc1)Nc1cc(OCC(F)(F)F)cc(OCC(F)(F)F)c1	0.9	99*	20	12	0.46	0.3
Nc1nc(NCc2ccco2)nc(N2CCCCC2)c1[N+](=O)[O-]	0.8	3	-17	15	-0.33	/
Cc1cccc(N2CCN(C(=O)C3CCN(S(=O)(=O)c4cccc5nsnc45)CC3)CC2C)c1 (stereo not given)	0.8	51*	14	21	0.067	/
O=S(=O)(c1ccc(NCCc2c[nH]c3ccccc23)nc1)N1CCOCC1	0.8	1	-12	15	-1.2	/
CCCc1nnc(NC(=O)CCCN2C(=O)c3ccccc3C2=O)s1	0.8	-2	-5	18	-0.95	/
CCc1nn(C(C)C(=O)Nc2cccc(C)c2C)c(=O)c2cc3occc3n12 (stereo not given)	0.9	0	-7	14	-3.1	/
Cc1cc(C)c(S(C)(=O)=O)c(N(C)NC(=O)c2c(F)cccc2F)n1	1	1	-19	4	0.14	-0.36
CC1CCN(CC(O)COC2CCC(C(C)(C)C)CC2)CC1 (stereo not given)	0.9	92*	-15	12	-0.15	/
Cc1ccc2c(CSc3nnc(C4CC4)n3N)cc(=O)oc2c1C	0.9	0	96*	10	-3.7	/
COc1ccc(CN2C3CCCC2CC(NC(=O)/C=C/c2ccccc2)C3)cc1 (stereo not given)	1	87*	-2	-4	0.11	-0.92
CN(C)S(=O)(=O)c1cccc(NC(=O)c2ccc(OC(F)(F)F)cc2)c1	0.9	57*	14	13	-1.2	-0.057
Cc1ccc(OCCN2CCN(CC(O)Cn3c4ccccc4c4ccccc43)CC2)cc1 (stereo not given)	0.7	77*	86	33	-0.085	/
Cc1c(Nc2scc(-c3ccccc3)[n+]2-c2ccccc2)c(=O)n(-c2ccccc2)n1C	0.9	17	35	15	-0.18	-1.4
COCCCNC(=S)N(Cc1cccnc1)Cc1ccc(OC)c(OC)c1	1	89*	-27	2	-0.07	0.43
CCOc1ccc2c(c1)C(C)=CC(C)(C)N2S(=O)(=O)c1ccc(C)cc1	0.8	95*	72*	18	-2.1	-0.3
O=C(NC(Cc1ccc2c(c1)OCO2)C(=O)NC(Cc1ccccc1)C(=O)O)c1ccccc1 (stereo not given)	0.9	88*	10	12	0.61	0.5
Cc1[nH]c2ccc(F)cc2c1CCN(Cc1cccnc1)C(=S)Nc1cccc(F)c1	0.7	100*	14	29	-0.21	0.64
Cc1ccc(-n2nc3c(c2NC(=O)/C=C\c2ccc4c(c2)OCO4)CSC3)c(C)c1	0.8	99*	36	23	0.072	0.1
CSc1cccc(NC(=S)N2CCC(N(C)C3CCCCC3C)CC2)c1 (stereo not given)	0.9	82*	-3	6	0.069	0.16
O=C(CC(=O)c1ccccc1O)c1cccc(F)c1	0.9	98*	53	12	/	-0.74
CN(C)/C=C(\C=O)c1ncc(C(F)(F)F)cc1Cl	1.1	-1	0	-11	0.67	1.9
O=C(CCc1nnc(-c2ccc3c(c2)OCO3)o1)NC(c1cccnc1)C(F)(F)F (stereo not given)	0.8	32	-3	20	-0.022	1.1
Cc1cc(Nc2ccccc2)c2c([N+](=O)[O-])cc(C)c(C)c2n1	1	-2	76*	-1	/	/
COc1ccc(S(=O)(=O)Nc2ccccc2OC)cc1NC(=O)CC1CC2CCC1C2 (stereo not given)	0.6	100*	-18	39	-1.2	0.42

Screens deposited in PubChem BioAssay by several laboratories.
